The source of these data is ChEMBL document CHEMBL1123555, “1,2-Bis(sulfonyl)hydrazines. 3. Effects of structural modification on antineoplastic activity” (1987).

In general, T/C refers to the result in the treated group divided by that in the control group, in per cent.

For test [1], the species on record is Mus musculus. Kind of test: Antitumor activity against B16 melanoma cells in mice, activity is expressed as optimal effective dose. In kind it is functional. A digest of the protocol:
(§1)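 Transplanted tumor in mice, given i.p. once daily for 6 consecutive days starting 24 h after implantation. Doses span 10-150 mg/kg per day as fine suspensions homogenized in a few drops of 20% aqueous Tween 80 and made up with isotonic saline. Groups of five; vehicle-injected tumor-bearing controls. %T/C = mean survival time treated/control × 100. Value is the daily dose giving maximum %T/C.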

The species named for test [2] is Mus musculus. Put plainly: Antitumor activity against L1210 leukemia cells in mice calculated as average change in body weight from onset to termination of therapy. Type of test: functional. The gist of the method: (§2)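 Tumor-bearing mice in groups of five, dosed i.p. daily for 6 days from 24 h post-implantation with suspensions in Tween 80/isotonic saline at 10-150 mg/kg per day; vehicle controls run alongside. Mice weighed during the experiment. Average percent body-weight change from onset to termination of therapy was taken as the toxicity index, reported at the optimal-survival dose.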

The species entered for test [3] is Mus musculus. Put plainly: Antitumor activity against L1210 leukemia cells in mice, activity is expressed as optimal effective dose. Type of test: functional. The gist of the method:
as §1

Test [4] is described as follows: Antitumor activity against mouse B16 melanoma cells, calculated as average change in body weight from onset to termination of therapy. In kind it is functional. The gist of the method:
as §2

Test [5] is filed under the species Mus musculus. Kind of test: Antitumor activity against L1210 leukemia cells in mice (activity expressed as average survival time of treated/control animals x 100). In kind it is functional. The gist of the method:
(§3)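 Compound given ip as a fine suspension (homogenized in drops of 20% aqueous Tween 80, made to volume with isotonic saline) at 10-150 mg/kg per day, once daily for 6 consecutive days starting 24 h after implantation. Vehicle-injected tumor-bearing controls were included. Read-out was survival time; body-weight change over therapy was the toxicity indicator.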

Test [6] in a line: Antitumor activity against B16 melanoma cells in mice, activity is expressed as average survival time of treated/control animals x 100. Type of test: functional, Mus musculus. The gist of the method: as §3
The species named for test [7] is Mus musculus. Kind of test: Antitumor activity against B16 melanoma cells in mice. Activity is expressed as optimal effective dose. Type of test: functional. The gist of the method:
as §1

The next test has as its system L1210. Kind of test: Antitumor activity against L1210 leukemia cells in mice, activity is expressed as optimal effective dose. Type of test: functional, Mus musculus. A digest of the protocol: as §1
For test [8], the species on record is Mus musculus. Kind of test: Antitumor activity against L1210 leukemia cells in mice, activity is expressed as average survival time of treated/control animals x 100. Type of test: functional. The gist of the method: as §3
For test [9], the species on record is Mus musculus. Put plainly: Antitumor activity against B16 melanoma cells in mice, activity is expressed as optimal effective dose. Type of test: functional. A digest of the protocol: as §1

Regarding `CN(NS(=O)(=O)c1ccc2ccccc2c1)S(=O)(=O)c1ccc(Br)cc1`, the Dose is 200 mg/kg in the test listed under Mus musculus [1] and 100 mg/kg in the test listed under Mus musculus [3]. Also, the Weight change is reported as 18.3% in the test filed under Mus musculus [2] and 3.7% in test [4]. In the test listed under Mus musculus [5], this molecule had a T/C of 123%.
`COc1ccc(S(=O)(=O)N(CCCl)NS(=O)(=O)c2ccccc2)cc1`: the values for the Weight change (in the test listed under Mus musculus [2]; in [4]) were 4.8% and -2.8%, respectively. In addition, the Dose in the test listed under Mus musculus [3] was found to be 10 mg/kg; in the test filed under Mus musculus [7], 12.5 mg/kg. The T/C in the test filed under Mus musculus [5] worked out at 136%; in [6], 138%.
`COc1ccc(S(=O)(=O)NN(C)S(=O)(=O)c2ccc(Br)cc2)cc1`: the Dose in the test listed under Mus musculus [1] and in the test filed under Mus musculus [3] was 100 mg/kg in each case. For the same molecule, the Weight change in the test filed under Mus musculus [2] is 7.8%; in test [4], 1.3%.
Turning to `CN(NS(=O)(=O)c1ccc(Br)cc1)S(=O)(=O)Cc1ccccc1`, in the test filed under Mus musculus [1], the Dose is 50 mg/kg. Moreover, the Weight change in test [4] is on record as 4.7%.
`COc1ccc(S(=O)(=O)N(C)NS(=O)(=O)c2ccccc2[N+](=O)[O-])cc1` came in with a Dose in the test listed under Mus musculus [1] of 150 mg/kg. Moreover, in [4], the Weight change is recorded as 1.5%. Besides, the T/C in test [6] was found to be 158%.
Turning to `COc1ccc(S(=O)(=O)N(C)NS(=O)(=O)Cc2ccccc2)cc1`, the Dose in the test on L1210 and in the test filed under Mus musculus [7] was 50 mg/kg in each case. Moreover, the results for the Weight change (in the test listed under Mus musculus [2]; in [4]) were 1.5% and 2.1%, respectively. The results for the T/C (in the test filed under Mus musculus [5]; in test [6]) were 153% and 160%, respectively.
For `CN(NS(=O)(=O)c1ccc(Br)cc1)S(=O)(=O)c1ccc(Br)cc1`, the figures for the Dose in the test filed under Mus musculus [1] and in the test filed under Mus musculus [3] were 50 mg/kg and 150 mg/kg, respectively. Besides, the figures for the Weight change (in the test listed under Mus musculus [2]; in test [4]) were 1.7% and -3.8%, respectively. Besides, the T/C in test [6] was determined as 160%.
For the molecule `CN(NS(=O)(=O)c1ccc(Cl)cc1)S(C)(=O)=O`, the Dose in the test with L1210 and in the test listed under Mus musculus [7] was 60 mg/kg throughout. Besides, the Weight change was -9.4% in the test listed under Mus musculus [2] and -8.7% in [4]. Moreover, the values for the T/C (in the test listed under Mus musculus [5]; in [6]) were 214% and 219%, respectively.
In the case of `COc1ccc(S(=O)(=O)N(CCCl)NS(C)(=O)=O)cc1`, the Weight change is -10.9% in the test filed under Mus musculus [2] and 3.8% in [4]. Moreover, the Dose in the test listed under Mus musculus [3] and in the test filed under Mus musculus [7] was 10 mg/kg each time. Moreover, the T/C was determined as 184% in test [6] and 214% in the test listed under Mus musculus [8].
`CN(NS(=O)(=O)c1ccc(Br)cc1)S(C)(=O)=O`: the Dose in the test filed under Mus musculus [1] was found to be 100 mg/kg; in the test listed under Mus musculus [3], 40 mg/kg. Besides, the Weight change in the test filed under Mus musculus [2] was 6.3%; in test [4] it was -11.4%. Further, the T/C in the test filed under Mus musculus [5] is 191%; in test [6], 235%.
`CC(=O)Nc1ccc(S(=O)(=O)N(C)NS(=O)(=O)c2ccc(Br)cc2)cc1`: the Dose in the test filed under Mus musculus [1] amounted to 150 mg/kg. Further, in [4], the Weight change is -5.7%.
Turning to `COc1ccc(S(=O)(=O)NN(C)S(=O)(=O)c2ccc(Cl)cc2)cc1`, the Dose with L1210 stood at 150 mg/kg; in the test filed under Mus musculus [7] it was 50 mg/kg. Moreover, the Weight change in the test filed under Mus musculus [2] is listed as -4.3%; in [4] it was 1%. Further, the T/C in the test filed under Mus musculus [5] came out at 130%; in test [6], 189%.
The molecule `CN(NS(=O)(=O)c1ccc(Cl)cc1)S(=O)(=O)c1ccc(Br)cc1` gave a Dose in the test listed under Mus musculus [1] of 200 mg/kg. The Weight change in [4] was 2%.
In the case of `Cc1ccc(S(=O)(=O)NN(C)S(C)(=O)=O)cc1`, the results for the Dose with L1210 and in the test listed under Mus musculus [7] were 40 mg/kg and 60 mg/kg, respectively. The Weight change is listed as -12.3% in the test filed under Mus musculus [2] and -8.6% in test [4]. Also, the T/C in the test filed under Mus musculus [5] is 186%; in test [6] it was 256%.
For `CN(NS(=O)(=O)c1ccc2ccccc2c1)S(=O)(=O)c1ccc2ccccc2c1`, the Dose was 100 mg/kg in the test listed under Mus musculus [1] and 150 mg/kg in the test filed under Mus musculus [3]. Further, the Weight change in the test filed under Mus musculus [2] was -3.3%; in test [4], 4.6%.
Consider `CCS(=O)(=O)NN(C)S(=O)(=O)c1ccc(Br)cc1`, for which the Dose in the test listed under Mus musculus [1] amounted to 30 mg/kg. Moreover, the Weight change in [4] is 4.5%. In test [6], this molecule displayed a T/C of 190%.
In the case of `CN(NS(=O)(=O)/C=C/c1ccccc1)S(=O)(=O)c1ccc(Br)cc1`, the Dose in the test listed under Mus musculus [1] is 100 mg/kg. Moreover, the Weight change in test [4] was 0.7%.
On to `CN(NS(=O)(=O)c1ccccc1)S(=O)(=O)c1ccc(Br)cc1`, for which the Weight change in test [4] was 1.5%. Also, the Dose in the test filed under Mus musculus [9] amounted to 100 mg/kg. For the same molecule, the T/C in test [6] was determined as 160%.
On to `CN(NS(C)(=O)=O)S(C)(=O)=O`, for which the values for the Dose in the test listed under Mus musculus [1] and in the test listed under Mus musculus [3] were 50 mg/kg and 25 mg/kg, respectively. In addition, the Weight change in the test listed under Mus musculus [2] was -15.3%; in [4] it was -7.9%. Also, the T/C in the test listed under Mus musculus [5] was 340%; in [6], 278%.
Turning to `Cc1ccc(S(=O)(=O)NN(C)S(=O)(=O)c2ccc(Br)cc2)cc1`, the Dose in the test listed under Mus musculus [3] stood at 100 mg/kg.
Consider `Cc1ccc(S(=O)(=O)N(C)NS(=O)(=O)c2ccc(Br)cc2)cc1`, for which the Weight change is 5.6% in the test filed under Mus musculus [2] and -5.1% in test [4]. Besides, the Dose in the test filed under Mus musculus [3] was determined as 50 mg/kg; in the test listed under Mus musculus [7] it was 150 mg/kg.
Take `Cc1ccc(S(=O)(=O)N(C)NS(=O)(=O)Cc2ccccc2)cc1`: the Dose in the test filed under Mus musculus [1] and in the test with L1210 was 50 mg/kg each time. In test [4], the Weight change is -2.4%. Besides, the T/C in test [6] was found to be 172%.
As for `COc1ccc(S(=O)(=O)N(C)NS(=O)(=O)c2ccc(Br)cc2)cc1`, the Weight change in the test filed under Mus musculus [2] was 3.4%; in [4] it was -0.1%. Further, the Dose in the test filed under Mus musculus [3] and in the test filed under Mus musculus [7] was 100 mg/kg throughout.
As to `CN(NS(=O)(=O)/C=C/c1ccccc1)S(=O)(=O)/C=C/c1ccccc1`, the Dose in the test listed under Mus musculus [1] amounted to 50 mg/kg. Further, the Weight change in test [4] is given as 2%.
`CN(NS(C)(=O)=O)S(=O)(=O)c1ccc(Br)cc1` returned a Dose in the test listed under Mus musculus [1] of 20 mg/kg. In test [4], the Weight change is reported as 4.2%. In [6], this molecule registered a T/C of 225%.
On to `COc1ccc(S(=O)(=O)NN(C)S(C)(=O)=O)cc1`, for which the Dose in the test listed under Mus musculus [1] and in the test with L1210 was 60 mg/kg each time. Moreover, the Weight change in the test filed under Mus musculus [2] is on record as -13.7%; in test [4] it was -11.9%. Also, the T/C in the test listed under Mus musculus [5] was found to be 221%; in test [6] it was 233%.
